Laboratory results as given in ChEMBL document CHEMBL3769376, “Discovery of I-BRD9, a Selective Cell Active Chemical Probe for Bromodomain Containing Protein 9 Inhibition” (J Med Chem, 2016).
Values after ≈ are worked out from the molar mass of the structure shown. Active and inactive are the calls of the source. No cut-off for these calls is given here.

Tests used:
[1] = target: Prostaglandin G/H synthase 2 (Homo sapiens) (UniProt P35354); experiment: Inhibition of human COX2 at <5 uM by FLINT assay
[2] = target: Voltage-gated inwardly rectifying potassium channel KCNH2 (Homo sapiens, UniProt Q12809); experiment: Inhibition of human ERG channel at <5 uM by electrophysiology
[3] = target: Beta-2 adrenergic receptor (Homo sapiens) (UniProt P07550); experiment: Agonist activity at human beta-2 adrenergic receptor at <5 uM by TR-FRET assay
[4] = organism: Homo sapiens; experiment: Agonist activity at human GABA-A receptor at <5 uM by electrophysiology
[5] = target: Alpha-2C adrenergic receptor (Homo sapiens) (UniProt P18825); experiment: Inhibition of human alpha 2c adrenergic receptor at <5 uM by TR-FRET assay
[6] = target: Amine oxidase [flavin-containing] A (Homo sapiens, UniProt P21397); experiment: Inhibition of human MAO-A at <5 uM by FLINT assay
[7] = target: D(2) dopamine receptor (Homo sapiens) (UniProt P14416); experiment: Antagonist activity at human D2 dopamine receptor at <5 uM by scintillation proximity assay
D(2) dopamine receptor (Homo sapiens), sequence (P14416 whole entry): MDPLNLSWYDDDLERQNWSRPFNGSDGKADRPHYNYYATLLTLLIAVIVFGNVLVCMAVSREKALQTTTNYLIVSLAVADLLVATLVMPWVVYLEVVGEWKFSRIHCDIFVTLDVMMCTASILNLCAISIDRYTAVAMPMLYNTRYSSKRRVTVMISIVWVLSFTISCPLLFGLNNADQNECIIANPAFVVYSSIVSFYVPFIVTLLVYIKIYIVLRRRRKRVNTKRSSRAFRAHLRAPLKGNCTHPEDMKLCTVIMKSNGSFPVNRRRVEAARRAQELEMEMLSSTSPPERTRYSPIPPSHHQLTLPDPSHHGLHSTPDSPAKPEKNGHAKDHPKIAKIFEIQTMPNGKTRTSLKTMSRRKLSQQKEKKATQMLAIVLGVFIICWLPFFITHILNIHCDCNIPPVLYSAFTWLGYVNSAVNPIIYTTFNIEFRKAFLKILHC

[8] = target: Aurora kinase B (Homo sapiens) (UniProt Q96GD4); experiment: Inhibition of human aurora B at <5 uM by IMAP assay
[9] = target: cGMP-inhibited 3',5'-cyclic phosphodiesterase 3A (Homo sapiens) (UniProt Q14432); experiment: Inhibition of human PDE3A at <5 uM by luminescence assay
cGMP-inhibited 3',5'-cyclic phosphodiesterase 3A (Homo sapiens), sequence (Q14432 whole entry): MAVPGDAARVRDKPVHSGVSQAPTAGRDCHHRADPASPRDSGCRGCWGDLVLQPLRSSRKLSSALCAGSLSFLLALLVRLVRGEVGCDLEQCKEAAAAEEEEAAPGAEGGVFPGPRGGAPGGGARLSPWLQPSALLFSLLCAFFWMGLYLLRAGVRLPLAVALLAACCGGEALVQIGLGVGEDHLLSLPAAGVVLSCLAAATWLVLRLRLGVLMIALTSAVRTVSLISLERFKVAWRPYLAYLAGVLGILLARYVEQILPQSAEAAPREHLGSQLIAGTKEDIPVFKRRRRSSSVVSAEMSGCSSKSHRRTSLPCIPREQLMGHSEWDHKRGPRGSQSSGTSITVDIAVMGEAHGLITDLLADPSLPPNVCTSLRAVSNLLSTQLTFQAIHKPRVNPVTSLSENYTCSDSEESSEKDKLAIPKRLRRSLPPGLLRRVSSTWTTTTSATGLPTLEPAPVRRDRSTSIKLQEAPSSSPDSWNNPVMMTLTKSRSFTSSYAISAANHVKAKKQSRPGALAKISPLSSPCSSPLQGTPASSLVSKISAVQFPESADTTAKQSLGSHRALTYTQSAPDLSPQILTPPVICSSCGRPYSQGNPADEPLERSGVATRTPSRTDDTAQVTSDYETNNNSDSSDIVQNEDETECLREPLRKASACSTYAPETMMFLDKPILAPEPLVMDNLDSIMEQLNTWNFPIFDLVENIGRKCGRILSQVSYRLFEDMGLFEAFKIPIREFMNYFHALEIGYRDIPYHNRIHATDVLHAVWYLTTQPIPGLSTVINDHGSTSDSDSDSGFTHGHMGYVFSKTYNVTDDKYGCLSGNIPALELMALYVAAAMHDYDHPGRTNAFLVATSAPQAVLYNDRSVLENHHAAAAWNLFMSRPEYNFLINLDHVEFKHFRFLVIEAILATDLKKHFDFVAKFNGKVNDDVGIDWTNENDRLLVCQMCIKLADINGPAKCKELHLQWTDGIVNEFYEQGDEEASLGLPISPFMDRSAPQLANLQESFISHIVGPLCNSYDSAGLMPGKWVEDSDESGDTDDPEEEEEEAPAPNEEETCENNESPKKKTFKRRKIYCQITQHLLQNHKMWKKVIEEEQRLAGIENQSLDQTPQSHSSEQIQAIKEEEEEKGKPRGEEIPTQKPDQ

[10] = target: T1, Bromodomain-containing protein 9 (Homo sapiens) (UniProt Q9H8M2); details: Kasumi 1, 10 uM
T1 sequence (whole entry): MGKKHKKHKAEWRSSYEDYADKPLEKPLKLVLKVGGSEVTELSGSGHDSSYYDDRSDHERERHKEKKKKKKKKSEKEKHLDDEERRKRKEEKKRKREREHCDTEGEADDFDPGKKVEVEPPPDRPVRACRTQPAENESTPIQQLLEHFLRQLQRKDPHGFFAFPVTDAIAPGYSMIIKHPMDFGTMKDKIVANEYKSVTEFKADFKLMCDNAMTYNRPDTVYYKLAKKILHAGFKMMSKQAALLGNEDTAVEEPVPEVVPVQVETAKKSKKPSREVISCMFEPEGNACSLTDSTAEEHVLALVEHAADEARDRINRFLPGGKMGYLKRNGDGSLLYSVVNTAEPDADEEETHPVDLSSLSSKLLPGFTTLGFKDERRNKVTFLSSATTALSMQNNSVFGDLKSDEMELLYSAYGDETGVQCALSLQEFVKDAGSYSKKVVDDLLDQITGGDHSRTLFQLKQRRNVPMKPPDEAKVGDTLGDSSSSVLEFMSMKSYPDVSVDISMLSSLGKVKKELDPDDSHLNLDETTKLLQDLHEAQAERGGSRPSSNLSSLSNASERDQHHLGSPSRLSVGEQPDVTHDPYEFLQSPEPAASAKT

[11] = target: Muscarinic acetylcholine receptor M2 (Homo sapiens) (UniProt P08172); experiment: Antagonist activity at human muscarinic 2 receptor assessed as change in intracellular calcium level at <5 uM by fluorescence assay; format: functional, cell-based
Muscarinic acetylcholine receptor M2 (Homo sapiens), sequence (P08172 whole entry): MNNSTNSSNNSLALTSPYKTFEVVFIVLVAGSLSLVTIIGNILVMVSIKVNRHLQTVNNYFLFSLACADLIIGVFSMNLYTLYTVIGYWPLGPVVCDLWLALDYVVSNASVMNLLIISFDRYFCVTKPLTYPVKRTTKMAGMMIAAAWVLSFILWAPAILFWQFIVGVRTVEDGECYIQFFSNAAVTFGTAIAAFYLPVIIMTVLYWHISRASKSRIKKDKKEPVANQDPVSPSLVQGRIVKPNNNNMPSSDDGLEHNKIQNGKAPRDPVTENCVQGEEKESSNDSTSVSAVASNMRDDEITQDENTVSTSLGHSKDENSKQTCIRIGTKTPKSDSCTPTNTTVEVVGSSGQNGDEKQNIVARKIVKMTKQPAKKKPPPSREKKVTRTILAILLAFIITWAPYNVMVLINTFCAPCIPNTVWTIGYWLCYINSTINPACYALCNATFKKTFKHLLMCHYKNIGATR

[12] = target: 5-hydroxytryptamine receptor 2C (Homo sapiens) (UniProt P28335); experiment: Agonist activity at human 5HT2C receptor assessed as change in intracellular calcium level at <5 uM by fluorescence assay; format: functional, cell-based
[13] = target: 5-hydroxytryptamine receptor 1B (Homo sapiens) (UniProt P28222); experiment: Antagonist activity at human 5HT1B receptor at <5 uM by scintillation proximity assay
5-hydroxytryptamine receptor 1B (Homo sapiens), sequence (P28222 whole entry): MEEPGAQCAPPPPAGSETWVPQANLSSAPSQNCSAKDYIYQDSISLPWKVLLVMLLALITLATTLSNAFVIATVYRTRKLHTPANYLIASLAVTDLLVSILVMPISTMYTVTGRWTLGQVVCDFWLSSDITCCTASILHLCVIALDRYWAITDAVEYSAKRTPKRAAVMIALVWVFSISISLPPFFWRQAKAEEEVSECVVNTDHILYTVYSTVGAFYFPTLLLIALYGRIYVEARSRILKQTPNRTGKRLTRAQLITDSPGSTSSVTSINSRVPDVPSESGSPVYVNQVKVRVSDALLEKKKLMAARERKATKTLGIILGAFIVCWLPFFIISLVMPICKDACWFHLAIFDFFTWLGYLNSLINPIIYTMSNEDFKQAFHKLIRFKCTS

[14] = organism: Homo sapiens; experiment: Positive modulator activity at human GABA-A receptor at <5 uM by electrophysiology
[15] = target: Amine oxidase [flavin-containing] B (Homo sapiens, UniProt P27338); experiment: Inhibition of human MAO-B at <5 uM by FLINT assay
[16] = target: Sodium-dependent serotonin transporter (Homo sapiens) (UniProt P31645); experiment: Antagonist activity at human SERT transporter at <5 uM by scintillation proximity assay
Sodium-dependent serotonin transporter (Homo sapiens), sequence (P31645 whole entry, looked up): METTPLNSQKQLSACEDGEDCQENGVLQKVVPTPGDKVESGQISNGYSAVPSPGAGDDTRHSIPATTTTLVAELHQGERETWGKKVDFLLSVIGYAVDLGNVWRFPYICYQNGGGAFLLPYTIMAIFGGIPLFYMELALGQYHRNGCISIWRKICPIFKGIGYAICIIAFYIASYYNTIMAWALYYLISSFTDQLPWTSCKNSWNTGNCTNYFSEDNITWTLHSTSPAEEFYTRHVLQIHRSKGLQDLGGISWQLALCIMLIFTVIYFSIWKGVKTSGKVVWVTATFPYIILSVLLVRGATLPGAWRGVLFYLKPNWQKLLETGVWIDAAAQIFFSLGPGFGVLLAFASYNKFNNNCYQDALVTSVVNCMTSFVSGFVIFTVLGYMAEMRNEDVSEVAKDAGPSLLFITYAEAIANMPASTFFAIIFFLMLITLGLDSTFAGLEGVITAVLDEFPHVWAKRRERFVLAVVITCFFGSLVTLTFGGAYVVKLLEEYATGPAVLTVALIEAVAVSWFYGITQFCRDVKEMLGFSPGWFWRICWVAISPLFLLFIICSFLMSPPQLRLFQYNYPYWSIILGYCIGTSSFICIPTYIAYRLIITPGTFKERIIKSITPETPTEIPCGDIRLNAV

[17] = Aqueous solubility of the compound in PBS at pH 7.4 by chemiluminescent nitrogen detection method; format: physicochemical
Method in brief: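 A 10 mM DMSO stock was precipitated into pH7.4 phosphate buffered saline at 5% DMSO. Dissolved compound was quantified by chemiluminescent nitrogen detection.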

[18] = target: Substance-P receptor (Homo sapiens) (UniProt P25103); experiment: Antagonist activity at human NK1 receptor assessed as change in intracellular calcium level at <5 uM by fluorescence assay; format: functional, cell-based
Substance-P receptor (Homo sapiens), sequence (P25103 whole entry): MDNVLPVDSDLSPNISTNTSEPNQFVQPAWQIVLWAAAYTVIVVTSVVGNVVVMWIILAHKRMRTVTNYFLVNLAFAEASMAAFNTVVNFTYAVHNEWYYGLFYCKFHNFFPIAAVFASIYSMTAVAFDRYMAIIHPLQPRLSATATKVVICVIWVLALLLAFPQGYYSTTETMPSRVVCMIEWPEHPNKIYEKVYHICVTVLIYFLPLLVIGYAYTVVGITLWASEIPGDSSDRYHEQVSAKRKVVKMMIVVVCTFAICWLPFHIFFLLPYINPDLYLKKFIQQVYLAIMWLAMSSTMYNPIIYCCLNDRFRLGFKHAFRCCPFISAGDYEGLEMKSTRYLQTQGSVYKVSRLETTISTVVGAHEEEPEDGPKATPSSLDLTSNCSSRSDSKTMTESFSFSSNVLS

[19] = target: Potassium voltage-gated channel subfamily A member 5 (Homo sapiens) (UniProt P22460); experiment: Inhibition of human Kv1.5 channel at <5 uM by electrophysiology
[20] = target: 5-hydroxytryptamine receptor 3A (Homo sapiens) (UniProt P46098); experiment: Antagonist activity at human 5HT3 receptor assessed as change in intracellular calcium level at <5 uM by fluorescence assay; format: cell-based
5-hydroxytryptamine receptor 3A (Homo sapiens), sequence (P46098 whole entry): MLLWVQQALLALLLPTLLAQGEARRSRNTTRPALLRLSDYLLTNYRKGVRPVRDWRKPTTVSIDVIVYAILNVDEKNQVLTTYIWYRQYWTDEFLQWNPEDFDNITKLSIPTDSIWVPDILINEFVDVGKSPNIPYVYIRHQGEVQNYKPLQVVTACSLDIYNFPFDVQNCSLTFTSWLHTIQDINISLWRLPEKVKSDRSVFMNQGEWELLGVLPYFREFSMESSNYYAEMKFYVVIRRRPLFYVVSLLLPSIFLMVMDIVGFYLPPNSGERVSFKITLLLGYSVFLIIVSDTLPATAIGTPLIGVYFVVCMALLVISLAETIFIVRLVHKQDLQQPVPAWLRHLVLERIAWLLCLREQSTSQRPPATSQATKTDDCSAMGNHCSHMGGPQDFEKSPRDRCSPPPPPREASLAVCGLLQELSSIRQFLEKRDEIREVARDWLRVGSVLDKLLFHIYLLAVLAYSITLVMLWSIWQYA

[21] = target: Sodium-dependent noradrenaline transporter (Homo sapiens) (UniProt P23975); experiment: Antagonist activity at human NE transporter at <5 uM by scintillation proximity assay
Sodium-dependent noradrenaline transporter (Homo sapiens), sequence (P23975 whole entry, canonical isoform): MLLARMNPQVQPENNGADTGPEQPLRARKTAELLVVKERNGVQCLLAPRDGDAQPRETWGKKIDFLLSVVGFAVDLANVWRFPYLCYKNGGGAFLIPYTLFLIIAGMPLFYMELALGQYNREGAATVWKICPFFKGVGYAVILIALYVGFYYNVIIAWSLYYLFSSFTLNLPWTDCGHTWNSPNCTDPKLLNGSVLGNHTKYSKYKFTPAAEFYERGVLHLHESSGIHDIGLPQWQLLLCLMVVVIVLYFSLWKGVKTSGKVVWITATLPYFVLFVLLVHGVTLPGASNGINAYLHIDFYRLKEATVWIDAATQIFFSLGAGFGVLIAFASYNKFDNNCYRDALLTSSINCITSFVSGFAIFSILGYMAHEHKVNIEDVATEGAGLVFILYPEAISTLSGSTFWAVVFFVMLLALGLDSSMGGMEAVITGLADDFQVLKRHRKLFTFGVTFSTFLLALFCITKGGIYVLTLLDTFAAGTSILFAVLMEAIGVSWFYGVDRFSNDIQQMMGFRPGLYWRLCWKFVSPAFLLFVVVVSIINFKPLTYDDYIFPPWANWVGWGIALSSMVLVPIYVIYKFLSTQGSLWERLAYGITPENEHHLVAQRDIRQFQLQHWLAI

[22] = target: Phosphatidylinositol 4,5-bisphosphate 3-kinase catalytic subunit gamma isoform (Homo sapiens) (UniProt P48736); experiment: Inhibition of human PI3Kgamma at <5 uM by TR-FRET assay
[23] = target: Kappa-type opioid receptor (Homo sapiens) (UniProt P41145); experiment: Agonist activity at human kappa opiod receptor at <5 uM by scintillation proximity assay
Kappa-type opioid receptor (Homo sapiens), sequence (P41145 whole entry): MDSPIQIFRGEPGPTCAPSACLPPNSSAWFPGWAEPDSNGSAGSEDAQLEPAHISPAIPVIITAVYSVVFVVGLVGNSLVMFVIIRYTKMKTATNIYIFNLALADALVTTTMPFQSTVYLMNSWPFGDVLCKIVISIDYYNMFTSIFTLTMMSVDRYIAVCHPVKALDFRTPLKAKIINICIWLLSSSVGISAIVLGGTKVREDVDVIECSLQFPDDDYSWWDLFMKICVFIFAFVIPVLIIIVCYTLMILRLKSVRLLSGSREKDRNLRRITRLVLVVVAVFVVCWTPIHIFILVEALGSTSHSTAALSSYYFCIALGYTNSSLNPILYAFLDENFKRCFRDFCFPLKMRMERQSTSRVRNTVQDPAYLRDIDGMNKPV

[24] = target: Alpha-1B adrenergic receptor (Homo sapiens) (UniProt P35368); experiment: Antagonist activity at human Alpha 1b adrenergic receptor assessed as change in intracellular calcium level at <5 uM by fluorescence assay; format: functional, cell-based
[25] = target: 5-hydroxytryptamine receptor 3A (Homo sapiens) (UniProt P46098); experiment: Agonist activity at human 5HT3 receptor assessed as change in intracellular calcium level at <5 uM by fluorescence assay; format: cell-based
[26] = target: 5-hydroxytryptamine receptor 2A (Homo sapiens) (UniProt P28223); experiment: Agonist activity at human 5HT2A receptor by assessed as change in intracellular calcium level at <5 uM by fluorescence assay; format: functional, cell-based
[27] = target: D(2) dopamine receptor (Homo sapiens) (UniProt P14416); experiment: Agonist activity at human D2 dopamine receptor at <5 uM by scintillation proximity assay
[28] = target: Bromodomain-containing protein 3 (Homo sapiens, UniProt Q15059); experiment: Inhibition of BRD3 in human HUT78 cells incubated for 45 mins by chemoproteomic competition binding assay; format: cell-based
Method in brief: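 Nuclear and tight-chromatin extracts were prepared from HuT78 cells grown in spinner flasks. Compound was spiked into the mixed extracts at a range of doses and incubated for 45 min at 4 °C. Extracts were then incubated with sepharose beads derivatised with 2.0 mM of an amine-bearing bromodomain ligand. Beads were washed with 0.2% NP-40 lysis buffer and eluted in SDS/DTT. BRD3 was read out by Western blot.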

[29] = target: Nuclear receptor subfamily 1 group I member 2 (Homo sapiens, UniProt O75469); experiment: Agonist activity at human PXR at <5 uM by luciferase reporter gene assay
[30] = target: Cytochrome P450 3A4 (Homo sapiens, UniProt P08684); experiment: Inhibition of CYP3A4 (unknown origin) preincubated with substrate at <5 uM by mass spectrometry; format: ADME

CCn1cc(-c2cccc(C(F)(F)F)c2)c2sc(C(=N)NC3CCS(=O)(=O)CC3)cc2c1=O
inhibition [1]: inactive | inhibition (INH) [2]: Not Active | Activity [3]: inactive | Activity [4]: inactive | inhibition [5]: inactive | inhibition (INH) [6]: Not Active | inhibition [7]: inactive | inhibition [8]: inactive | inhibition [9]: inactive | inhibition [10]: Active | inhibition [11]: inactive | Activity [12]: inactive | inhibition [13]: inactive | Activity [14]: inactive | inhibition (INH) [15]: Not Active | inhibition [16]: inactive | solubility [17]: 359 µM (≈ 179 µg/mL) | inhibition [18]: inactive | inhibition [19]: inactive | inhibition [20]: inactive | inhibition [21]: inactive | inhibition [22]: inactive | Activity [23]: inactive | inhibition [24]: inactive | Activity [25]: inactive | Activity [26]: inactive | Activity [27]: inactive | IC50 [28]: > 50.1 µM | Activity [29]: Not Active | inhibition (INH) [30]: Not Active
